One experiment concerns Leishmania major. Briefly: Antileishmanial activity against Leishmania major promastigotes after 72 hrs by Neubauer chamber counting. The experiment is classed as functional, organism-based.
The test system of the next experiment is Leishmania donovani. Briefly: Antileishmanial activity against Leishmania donovani promastigotes after 72 hrs by Neubauer chamber counting. In kind it is functional, organism-based. The essentials: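 Clinical isolate promastigotes grown at 24 °C in medium 199 with 10% fetal bovine serum, HEPES, sodium bicarbonate, penicillin and streptomycin. Cultures harvested after 6–7 days, washed three times in PBS, resuspended at 2 × 10^6 cells/mL and exposed to serial compound dilutions for 72 h at 24 °C with shaking. Amphotericin B positive control, DMSO negative control. Run in triplicate; IC50 from live-cell counts.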

Where [1] appears, read: Leishmania donovani, 72 h, read-out: IC50.

Values after ≈ are worked out from the molar mass of the structure shown.

The term IC50 denotes the point on the concentration scale where inhibition reaches its midpoint. For the compound `CC1=C(C(=O)Nc2ccc(C(=O)/C=C/c3ccc(O)cc3)cc2)C(c2ccc(C)cc2)NC(=S)N1` (configuration not stated), the half-inhibitory concentration (IC50) was 0.53 µg/mL (≈ 1.1 µM) in the experiment on Leishmania major and “Not Active” in the experiment on Leishmania donovani. For `COCC1=C(C(=O)OC)C(c2cccc([N+](=O)[O-])c2)NC(=O)N1` (configuration not stated), the IC50 in the experiment on Leishmania major came to 0.95 µg/mL (≈ 2.96 µM).

Take `CC(=O)C1=C(C)NC(=S)NC1c1ccccc1` (configuration not stated): the IC50 with Leishmania major amounted to 0.78 µg/mL (≈ 3.17 µM). As to `CC(=O)C1=C(CNc2ccc(C(=O)/C=C/c3ccc(Cl)cc3)cc2)N(C)C(=O)NC1c1ccccc1` (configuration not stated), the IC50 in the experiment with Leishmania major was 0.53 µg/mL (≈ 1.06 µM); with Leishmania donovani (setting [1]), 4.4 µg/mL (≈ 8.8 µM). Regarding `CC1=C(C(=O)/C=C/c2ccc(Cl)cc2)C(c2ccccc2)NC(=O)N1C` (configuration not stated), the values for the IC50 in the experiment on Leishmania major and in the experiment on Leishmania donovani were 0.63 µg/mL (≈ 1.72 µM) and “Not Active”, respectively. On to `CC1=C(C(=O)/C=C/c2cccc([N+](=O)[O-])c2)C(c2ccccc2)NC(=O)N1C` (configuration not stated), for which the IC50 in the experiment with Leishmania major is 0.73 µg/mL (≈ 1.93 µM); in the experiment on Leishmania donovani, “Not Active”. Turning to `CC(=O)C1=C(CNc2ccc(C(=O)/C=C/c3ccc(N(C)C)cc3)cc2)N(C)C(=O)NC1c1ccccc1` (configuration not stated), the IC50 in the experiment with Leishmania major was 0.71 µg/mL (≈ 1.4 µM); in the experiment on Leishmania donovani, “Not Active”.

Consider `CC1=C(C(=O)Nc2ccc(C(=O)/C=C/c3cccc([N+](=O)[O-])c3)cc2)C(c2cccc(O)c2)NC(=S)N1` (configuration not stated), for which the half-inhibitory concentration (IC50) is 0.58 µg/mL (≈ 1.13 µM) in the experiment on Leishmania major and “Not Active” with Leishmania donovani. On to `CC1=C(C(=O)Nc2ccc(C(=O)/C=C/c3ccc(O)cc3)cc2)C(c2cccc(O)c2)NC(=S)N1` (configuration not stated), for which the IC50 was found to be 0.51 µg/mL (≈ 1.05 µM) in the experiment on Leishmania major and 5.58 µg/mL (≈ 11.5 µM) with Leishmania donovani (setting [1]).

`CC(=O)C1=C(C)N(C)C(=O)NC1c1ccccc1` (configuration not stated) gave an IC50 in the experiment on Leishmania major of 0.63 µg/mL (≈ 2.58 µM). Same read-out and setting: under `CCOC(=O)C1=C(C)NC(=S)NC1c1ccc(C)cc1` (configuration not stated) stands 0.63 µg/mL (≈ 2.17 µM). Turning to `CC(=O)C1=C(CNc2ccc(C(=O)/C=C/c3ccc(O)cc3)cc2)N(C)C(=O)NC1c1ccccc1` (configuration not stated), the values for the IC50 with Leishmania major and with Leishmania donovani (setting [1]) were 0.51 µg/mL (≈ 1.06 µM) and 7.5 µg/mL (≈ 15.6 µM), respectively. Consider `CC(=O)C1=C(C)NC(=O)NC1c1cccc([N+](=O)[O-])c1` (configuration not stated), for which half-maximal inhibition with Leishmania major (IC50) required 0.67 µg/mL (≈ 2.43 µM). The compound `COc1cc(C2NC(=O)NC(C)=C2C(C)=O)ccc1O` (configuration not stated) yielded an IC50 in the experiment with Leishmania major of 0.71 µg/mL (≈ 2.57 µM).

In the experiment on Leishmania major, `CC(=O)C1=C(C)NC(=O)NC1c1cccc(C)c1` (configuration not stated) gave an IC50 of 0.89 µg/mL (≈ 3.64 µM).

On to `CC(=O)C1=C(CNc2ccc(C(=O)/C=C/c3cccc([N+](=O)[O-])c3)cc2)N(C)C(=O)NC1c1ccccc1` (configuration not stated), for which the IC50 is 0.67 µg/mL (≈ 1.31 µM) in the experiment with Leishmania major and above 100 µg/mL in the experiment with Leishmania donovani (setting [1]). In the experiment with Leishmania major, `CCOC(=O)C1=C(C)NC(=O)NC1c1ccccc1` (configuration not stated) had an IC50 of 0.99 µg/mL (≈ 3.8 µM). Regarding `CC(=O)C1=C(CNc2ccc(C(=O)/C=C/c3ccccc3)cc2)N(C)C(=O)NC1c1ccccc1` (configuration not stated), the IC50 was 0.54 µg/mL (≈ 1.16 µM) with Leishmania major and above 100 µg/mL in the experiment with Leishmania donovani (setting [1]).

As for `CC1=C(C(=O)/C=C/c2ccc(O)cc2)C(c2ccccc2)NC(=O)N1C` (configuration not stated), the half-maximal inhibitory concentration (IC50) with Leishmania major is 0.59 µg/mL (≈ 1.69 µM); in the experiment with Leishmania donovani, “Not Active”. On to `CC(=O)C1=C(CNc2ccc(C3=NNC(c4ccc(O)cc4)C3)cc2)N(C)C(=O)NC1c1ccccc1` (configuration not stated), for which the results for the IC50 with Leishmania major and with Leishmania donovani (setting [1]) were 0.47 µg/mL (≈ 0.948 µM) and 1.5 µg/mL (≈ 3.03 µM), respectively. Consider `COc1ccc(C2NC(=O)NC(C)=C2C(C)=O)cc1` (configuration not stated), for which the IC50 with Leishmania major came to 0.69 µg/mL (≈ 2.65 µM).

Take `CCOC(=O)C1=C(C)NC(=S)NC1c1cccc(O)c1` (configuration not stated) [MONASTROL]: the IC50 with Leishmania major is 0.65 µg/mL (≈ 2.22 µM). Turning to `CC1=C(C(=O)Nc2ccc(C(=O)/C=C/c3cccc([N+](=O)[O-])c3)cc2)C(c2ccc(C)cc2)NC(=S)N1` (configuration not stated), the IC50 is 0.65 µg/mL (≈ 1.27 µM) in the experiment on Leishmania major and “Not Active” with Leishmania donovani.

`CC(=O)C1=C(C)NC(=O)NC1c1ccccc1` (configuration not stated) showed an IC50 in the experiment with Leishmania major of 0.61 µg/mL (≈ 2.65 µM).

(Values after ChEMBL document CHEMBL3784943, “Structure based medicinal chemistry-driven strategy to design substituted dihydropyrimidines as potential antileishmanial agents” (Eur J Med Chem, 2016).)
